Data taken from ChEMBL document CHEMBL1125406, “Structure-activity relationships for inhibition of papain by peptide Michael acceptors” (J Med Chem, 1992).
Each block holds one compound with its values, some of them ahead of it.

Legend:
[1] = Compound was evaluated for the ratio of apparent inactivation rate constant k2 to apparent binding constant Ki; conditions: read-out: k2 / Ki
Method in brief: (§1)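 Mercurial papain activated with L-cysteine for 45 min at 25 °C in 50 mM phosphate, 1 mM EDTA, pH 6.2. Papain (0.11 μM) was incubated at 25 °C and pH 6.2, in 20% CH3CN, with excess inhibitor. Aliquots taken about every 10 min were diluted 10-fold into buffer containing 2 mM Cbz-Gly-ONp. Residual activity was read at 340 nm, corrected for spontaneous hydrolysis, and analysed by Kitz–Wilson plot.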

[2] = target: T1, Papain (Carica papaya) (UniProt P00784); assay: Compound was evaluated for papain inactivation. [I] is the inhibitor concentration; 6-35; assay type: functional; method in brief: as §1
T1 sequence (whole entry): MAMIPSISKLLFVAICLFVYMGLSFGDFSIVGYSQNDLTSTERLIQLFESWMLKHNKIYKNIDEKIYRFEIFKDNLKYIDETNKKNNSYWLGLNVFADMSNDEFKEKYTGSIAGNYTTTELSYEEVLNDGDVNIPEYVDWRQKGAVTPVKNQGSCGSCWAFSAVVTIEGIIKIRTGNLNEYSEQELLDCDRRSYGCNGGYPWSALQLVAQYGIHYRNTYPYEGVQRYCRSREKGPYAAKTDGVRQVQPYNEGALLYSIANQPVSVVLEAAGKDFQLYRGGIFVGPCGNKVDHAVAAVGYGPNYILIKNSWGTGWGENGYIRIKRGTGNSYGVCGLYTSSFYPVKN

[3] = target: T1, Papain (Carica papaya); assay: Compound was evaluated for papain inactivation. [I] is the inhibitor concentration; 2-30; assay type: functional; method in brief: as §1
[4] = target: T1, Papain (Carica papaya); assay: Compound was evaluated for papain inactivation. [I] is the inhibitor concentration; 80-160; assay type: functional; method in brief: as §1
[5] = target: T1, Papain (Carica papaya); assay: Compound was evaluated for papain inactivation. [I] is the inhibitor concentration; 60-500; assay type: functional; method in brief: as §1
[6] = target: T1, Papain (Carica papaya); assay: Compound was evaluated for papain inactivation. [I] is the inhibitor concentration; 30-450; assay type: functional; method in brief: as §1
[7] = target: T1, Papain (Carica papaya); assay: Compound was evaluated for papain inactivation. [I] is the inhibitor concentration; 60-1000; assay type: functional; method in brief: as §1
[8] = target: T1, Papain (Carica papaya); assay: Compound was evaluated for papain inactivation. [I] is the inhibitor concentration; 0.05-1.08; assay type: functional; method in brief: as §1
[9] = target: T1, Papain (Carica papaya); assay: Compound was evaluated for papain inactivation. [I] is the inhibitor concentration; 0.07-0.58; assay type: functional; method in brief: as §1
[10] = target: T1, Papain (Carica papaya); assay: Compound was evaluated for papain inactivation. [I] is the inhibitor concentration; 1.42-10; assay type: functional; method in brief: as §1
[11] = target: T1, Papain (Carica papaya); assay: Compound was evaluated for papain inactivation. [I] is the inhibitor concentration; 0.87-10; assay type: functional; method in brief: as §1
[12] = target: T1, Papain (Carica papaya); assay: Compound was evaluated for papain inactivation. [I] is the inhibitor concentration; 1-8; assay type: functional; method in brief: as §1

kinact/KI [1]: 26.1 M⁻¹ s⁻¹
I [2]: 6 µM
SMILES: COC(=O)/C=C/CNC(=O)C(Cc1ccccc1)NC(C)=O (stereo unspecified)

kinact/KI [1]: 18.7 M⁻¹ s⁻¹
I [3]: 2 µM
SMILES: CC(=O)NC(Cc1ccccc1)C(=O)NC/C=C/S(C)(=O)=O (stereo unspecified)

I [4]: 80 µM
SMILES: CC(=O)NC(Cc1ccccc1)C(=O)NC/C=C/c1ccc([N+](=O)[O-])cc1 (stereo unspecified)

kinact/KI [1]: 1.7 M⁻¹ s⁻¹
I [5]: 60 µM
SMILES: CC(=O)NC(Cc1ccccc1)C(=O)NC/C=C/C#N (stereo unspecified)

kinact/KI [1]: 5 M⁻¹ s⁻¹
I [6]: 30 µM
SMILES: CC(=O)NC(Cc1ccccc1)C(=O)NC/C=C/C(=O)O (stereo unspecified)

kinact/KI [1]: 1.1 M⁻¹ s⁻¹
I [7]: 60 µM
SMILES: CC(=O)NC(Cc1ccccc1)C(=O)NC/C=C/C(N)=O (stereo unspecified)

kinact/KI [1]: 2.46 M⁻¹ s⁻¹
I [8]: 0.056 mM
SMILES: COC(=O)/C=C/CNC(=O)[C@@H](CC(C)C)NC(C)=O

kinact/KI [1]: 2.06 M⁻¹ s⁻¹
I [9]: 0.07 mM
SMILES: COC(=O)/C=C/CNC(=O)[C@@H](CCSC)NC(C)=O

kinact/KI [1]: 0.05 M⁻¹ s⁻¹
I [10]: 1.42 mM
SMILES: COC(=O)/C=C/CNC(=O)c1ccccc1

kinact/KI [1]: 0.23 M⁻¹ s⁻¹
I [11]: 0.87 mM
SMILES: COC(=O)/C=C/CNC(=O)CCc1ccccc1

kinact/KI [1]: 0.25 M⁻¹ s⁻¹
I [12]: 1 mM
SMILES: COC(=O)/C=C/CNC(=O)[C@H](Cc1ccccc1)NC(C)=O
